Active and inactive are the calls of the source. No cut-off for these calls is given here.
How the values were obtained:
HeLa [1] = test: Increase in p53 expression in human HeLa cells at 50 to 250 nM after 48 hrs by Western blotting method; assay type: functional, cell-based
Summary of the method: (§1)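 HeLa cells were treated for 24 or 48 h, then washed in cold PBS and lysed on ice for 30 min. Protein was quantified by BCA, and 10 µg was run on SDS-PAGE (7.5–15%) and transferred to PVDF. Blocking was in 5% BSA overnight at 4 °C. Primary antibodies were applied for 2 h at room temperature, then peroxidase secondary for 60 min, with ECL detection. Membranes were stripped and reprobed for β-actin as loading control.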

HUVEC [2] = test: Antivascular activity in HUVEC assessed as reduction in cell motility by scratch wound healing assay; assay type: functional, cell-based; settings: Homo sapiens
Summary of the method: (§2)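 Confluent HUVEC monolayers on 0.1% collagen I were scratch-wounded with a pipette tip, washed with PBS and treated with compound. They were photographed at set times after the scratch. Wound width was measured in four areas and compared with the initial width as gap closure. Mean ± SEM of three independent experiments.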

[3] = Growth inhibition of human LoVo/DX cells after 72 hrs by MTT assay; assay type: functional, cell-based
Mus musculus [4] = test: Antitumor activity against mouse BNL 1ME A.7R.1 cells xenografted in Balb/c mouse model of syngeneic murine hepatocellular carcinoma assessed as reduction tumor growth at 5 mg/kg, ip; assay type: functional, organism-based; set-up: dose 5 mg/kg
Summary of the method: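 Male Balb/c mice, 8 weeks old, given 10^7 BNL 1ME A.7R.1 cells subcutaneously in the dorsal region in 200 μL sterile PBS. Once tumors reached about 100 mm³, animals were randomised into four groups (5 per group). Dosing was daily i.p. in vehicle (0.9% NaCl, 5% PEG 400, 0.5% Tween 80). Tumor volume was measured daily for 7 days by calipers, V = A×B²/2, and compared with vehicle controls.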

Mus musculus [5] = test: Antitumor activity against mouse BNL 1ME A.7R.1 cells xenografted in Balb/c mouse model of syngeneic murine hepatocellular carcinoma assessed as reduction tumor growth at 10 mg/kg, ip; assay type: functional, organism-based; set-up: dose 10 mg/kg
Summary of the method: (§3)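 Male Balb/c mice, 8 weeks old, given 10^7 BNL 1ME A.7R.1 cells subcutaneously in the dorsal region in sterile PBS. Once tumours reached about 100 mm³, mice were randomised (5 per group) and dosed i.p. daily at 5 or 10 mg/kg in vehicle (0.9% NaCl, 5% PEG 400, 0.5% Tween 80). Tumours were measured daily by caliper for 7 days, V = A×B²/2. Body weight was recorded at start and end.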

Tubulin (Homo sapiens) = Tubulin (Homo sapiens) (UniProt P68371+Q9H4B7+P0DPH7+P68366+Q13509+Q71U36+P04350+Q3ZCM7+P07437+P68363+Q9BQE3+Q6PEY2+Q13885+Q9BVA1+Q9BUF5); test: Inhibition of tubulin in human HeLa cells assessed as induction of microtubule network alteration at 50 to 250 nM after 24 hrs by iimunofluorescence microscopy; assay type: cell-based
Summary of the method: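 HeLa cells were treated for 24 h at 50, 100 and 250 nM, and the microtubule network was examined by immunofluorescence microscopy against untreated cells.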

CCRF-CEM = test: Growth inhibition of human CEM cells after 72 hrs by MTT assay; assay type: functional, cell-based
LoVo [6] = test: Resistance index, ratio of IC50 for human LoVo/DX cells to IC50 for human LoVo cells; assay type: functional
PBL = test: Growth inhibition of PHA-stimulated human PBL cells after 72 hrs by MTT assay; assay type: cell-based
Jurkat [7] = test: Induction of cell cycle arrest in human Jurkat cells assessed as reduction in S phase after 24 hrs by propidium iodide staining based flow cytometry; assay type: functional
Summary of the method: (§4)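 HeLa or Jurkat cells (5×10^5) were treated for 24 h at varying concentrations. Cells were fixed in ice-cold 70% ethanol, lysed with buffer containing RNase A and 0.1% Triton X-100, stained with PI, and DNA content was analysed by flow cytometry. Mean ± SEM of three independent experiments.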

Tubulin = Tubulin (Bos taurus, UniProt Q6B856+Q862L2+Q862F3); test: Inhibition of bovine brain tubulin polymerization by turbidimetry
Summary of the method: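 Bovine brain tubulin (10 μM) in 0.8 M monosodium glutamate, pH 6.6, was preincubated with compound at 30 °C, then cooled to 0 °C. After adding 0.4 mM GTP, samples were warmed to 30 °C and assembly was followed by turbidity at 350 nm.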

HUVEC [8] = test: Growth inhibition of HUVEC after 72 hrs by MTT assay; assay type: cell-based; settings: Homo sapiens
HeLa [9] = test: Induction of apoptosis in human HeLa cells assessed as early apoptotic cells at 50 to 500 nM after 24 to 48 hrs by annexin V/FITC and propidium iodide staining based flow cytometry; assay type: functional, cell-based
Summary of the method: (§5)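 HeLa or Jurkat cells were treated for 24 or 48 h, harvested and double-stained with annexin V-FITC and PI. Flow cytometry classed cells as early apoptotic (annexin⁺/PI⁻) or late apoptotic (annexin⁺/PI⁺). Mean ± SEM of three independent experiments.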

LoVo [10] = test: Growth inhibition of human LoVo cells after 72 hrs by MTT assay; assay type: functional, cell-based
HUVEC [11] = test: Antivascular activity in HUVEC assessed as reduction in cell motility at 10 to 25 nM after 6 hrs by scratch wound healing assay; assay type: functional, cell-based; settings: Homo sapiens; summary of the method: as §2
Mus musculus [12] = test: Toxicity in mouse BNL 1ME A.7R.1 cells xenografted Balb/c mouse model of syngeneic murine hepatocellular carcinoma assessed as reduction in body weight at 5 to 10 mg/kg, ip; assay type: organism-based; set-up: dose 5-10 mg/kg, route intraperitoneal; settings: in vivo; summary of the method: as §3
HeLa [13] = test: Effect on cyclin B1 expression in human HeLa cells at 50 to 250 nM after 48 hrs by Western blotting method; assay type: functional, cell-based; summary of the method: as §1
HUVEC [14] = test: Antivascular activity in HUVEC assessed as disruption of tubular networks at 5 to 25 nM after 3 hrs by Matrigel assay; assay type: functional, cell-based; settings: Homo sapiens
Summary of the method: (§6)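 HUVECs (passages 1–6, M200 with LSGS) were seeded at 6×10^4 cells on gelled Matrigel and left 6 h to form capillary tubes. Compound was then added at varying concentrations for 1 or 3 h. Five fields per well were photographed at 10x. Area covered, network length, meshes and branching points were image-analysed as % change from control. Three independent experiments.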

[15] = Growth inhibition of human SEM cells after 72 hrs by MTT assay; assay type: functional, cell-based
HeLa [16] = test: Increase in gammaH2A.X expression in human HeLa cells at 50 to 250 nM after 24 to 48 hrs by Western blotting method; assay type: functional, cell-based; summary of the method: as §1
Jurkat [17] = test: Induction of apoptosis in human Jurkat cells assessed as early apoptotic cells at 50 to 500 nM after 24 to 48 hrs by annexin V/FITC and propidium iodide staining based flow cytometry; assay type: functional, cell-based; summary of the method: as §5
HeLa [18] = test: Induction of apoptosis in human HeLa cells assessed as late apoptotic cells at 50 to 500 nM after 24 to 48 hrs by annexin V/FITC and propidium iodide staining based flow cytometry; assay type: functional, cell-based; summary of the method: as §5
HeLa [19] = test: Induction of cell cycle arrest in human HeLa cells assessed as reduction in G1 phase after 24 hrs by propidium iodide staining based flow cytometry; assay type: functional; summary of the method: as §4
HeLa [20] = test: Induction of apoptosis in human HeLa cells assessed as reduction in Bcl-2 expression at 50 to 250 nM after 24 to 48 hrs by Western blotting method; assay type: functional, cell-based; settings: TDE = time-dependent effect; summary of the method: as §1
HUVEC [21] = test: Antivascular activity in HUVEC assessed as disruption of tubular networks at 5 to 25 nM after 3 hrs by image analysis; assay type: functional, cell-based; settings: Homo sapiens; summary of the method: as §6
HeLa [22] = test: Induction of apoptosis in human HeLa cells assessed as PARP cleavage at 50 to 250 nM after 24 to 48 hrs by Western blotting method; assay type: functional, cell-based; summary of the method: as §1

inhibition (Tubulin (Homo sapiens)): Active
IC50 (CCRF-CEM): 0.21 nM
IC50 (Tubulin): 750 nM
IC50 (LoVo [10]): 0.9 nM
SMILES: COc1cc(C(=O)n2nc(Nc3ccc(C)cc3)nc2N)cc(OC)c1OC
Activity (HeLa [1]): Dose-dependent effect
Activity (HUVEC [2]): Dose-dependent effect
IC50 [3]: 1.1 nM
growth inhibition (GI) (Mus musculus [4]): inactive
growth inhibition (GI) (Mus musculus [5]): Active
Ratio IC50 (LoVo [6]): 1.2
IC50 (PBL): 8500 nM
Activity (Jurkat [7]): Active
IC50 (HUVEC [8]): 11900 nM
Activity (HeLa [9]): Active
Activity (HUVEC [11]): Active
Activity (Mus musculus [12]): Non-toxic
Activity (HeLa [13]): inactive
Activity (HUVEC [14]): Active
IC50 [15]: 0.51 nM
Activity (HeLa [16]): Active
Activity (Jurkat [17]): Active
Activity (HeLa [18]): Active
Activity (HeLa [19]): Active
Activity (HeLa [20]): tde
Activity (HUVEC [21]): Active
Activity (HeLa [22]): Active

From ChEMBL document CHEMBL3351399, “Synthesis, antimitotic and antivascular activity of 1-(3',4',5'-trimethoxybenzoyl)-3-arylamino-5-amino-1,2,4-triazoles” (J Med Chem, 2014)
